The term apparent Kd denotes a dissociation constant that holds for the conditions of the assay.

For the data set, the system named is MS2 coat protein. Put plainly: apparent Kd, MS2 coat protein; higher = weaker binding; RNA-MaP array; FMN 200 µM where present. A digest of the protocol: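 Designs were transcribed by stalled E. coli RNA polymerase on Illumina sequencing-chip clusters. They were titrated with SNAP-549-labelled MS2 coat protein from 0.7 or 1.5 nM, doubling to 3 µM, without and then with constant ligand. Buffer: 100 mM Tris-HCl pH 7.5, 80 mM KCl, 4 mM MgCl2, BSA, DTT, yeast tRNA, Tween-20. Green signal was normalised to red-channel RNA signal and control-cluster median Fmax. Apparent Kd is the median of filtered per-cluster binding-curve fits.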

The mark [1] stands for this setting: designed as: ON switch for flavin mononucleotide, no ligand.
The mark [2] stands for this setting: ligand present: flavin mononucleotide, designed as: ON switch for flavin mononucleotide.
The mark [3] stands for this setting: ligand present: flavin mononucleotide, designed as: OFF switch for flavin mononucleotide.
The mark [4] stands for this setting: designed as: OFF switch for flavin mononucleotide, no ligand.

For “GGGAGACAUGAGGAUCACCCAUGUGAAAACGUGGCAGGAUAUGGAUGGAAACCAUACUGUCCAGAAGGGCCUUGUC”, the “apparent Kd” value reads like this: under setting [1], 47.4 nM; under setting [2], 37.8 nM.

On to “UUAUCUUGUCAAGGAUAUGUUGUAUUGAUCUGAAAACAUGAGGAUCACCCAUGUAUACGGUGGGAACAGAAGGUGAAUGUAGAA”, for which the “apparent Kd” value under setting [3] stood at 721 nM. For “CAUGACGAAGGAUAUACAUGAGGAUCACCCAUGUGGUCAUGGAAUUACGUGUUCUCGCGUAGAAGGUUGUAGAG”, the “apparent Kd” value is 11.3 nM under setting [4] and 12.8 nM under setting [3]. In the case of “UUUGGGUGGCUGGAGGAUAUCCUUGUUGUUACAUGAGGAUCACCCAUGUGCCGCGCGGUUCGCGAGGAGAAGGCUGGCGGCCGUU”, the “apparent Kd” value by setting is: under setting [1], 331 nM; under setting [2], 61.3 nM. As to “CUGCUAAUAGGAUAUGCUAGGGAGGCUUCACGUUAGCAGGAACAUGAGGAUCACCCAUGUAGAAGGAUUGUAGA”, the “apparent Kd” value stood at 30.2 nM under setting [4] and 21.2 nM under setting [3]. For “CUUGUGUUAGGAUAUGCGUUUCCGGUACGUCACCGGAUCUGGCAGAAGGGACAUGAGGAUCACCCAUGUUUGGC”, in that order: 46.6 nM and 30.3 nM.

Consider “ACAUGAGGAUCACCCAUGUUCACAUAGGAUAUUGAUUAUAUUGGUUUUAGAAUAGUAAUUAACCUCAAGAAGGAUGCCUGAUCU”, for which the “apparent Kd” value by setting is: under setting [1], 12.5 nM; under setting [2], 10.9 nM.

As for “AUGCAGCUACCACAGGAUAUACGUGGAUCGACAUGAGGAUCACCCAUGUAUAUCCUAAUAAUUGCGUAGAAGGGUGGUCAGCUGC”, the “apparent Kd” value by setting is: under setting [1], 1540 nM; under setting [2], 103 nM. Take “GUGUACAGAGGAUAUAUAUGAGCUAGGAAACUAGCAACCUCACAUGAGGAUCACCCAUGUAGAAGGCUGUACAC”: the “apparent Kd” value runs as follows: under setting [4], 103 nM; under setting [3], 346 nM.

For “CAAAUUAGCGAGAAGGAGCGCCCGUAGGUACAUGAGGAUCACCCAUGUCCUUUGUGCUCUACGCGCUAGGAUAUCGAUAAACAG”, the “apparent Kd” value runs as follows: under setting [4], 12.8 nM; under setting [3], 99.4 nM. Consider “UCGAAGAAGCAAGGAUAUCAAUAUUAGCAAAAUAUGACAUGAGGAUCACCCAUGUAAAUAUGGAGUGAGAAGGUGCAAUAAUUU”, for which the “apparent Kd” value reads like this: under setting [1], 274 nM; under setting [2], 149 nM.

As for “GUCGAGUGAGGAUAUGGUGAGUAGUGCCUGAGCGCUGCUCACCAGAAGGCACAUGAGGAUCACCCAUGUAUGAC”, the “apparent Kd” value under setting [4] worked out at 18.2 nM and the “apparent Kd” value under setting [3] was found to be 23.9 nM. The like results for “GGAUAGGACAGAGGAUAUACAGAUAGGAUCUACUAUCAAACAAUCCUGACAUGAGGAUCACCCAUGUAGAAGGCUGUCCUAUCG” were, in that order, 24.6 nM and 85.1 nM. Regarding “GAUUAACAUGAGGAUCACCCAUGUGUGAAUAUGGGAGGAUAUACGUGGACCGUAGUCCGCGUAGAAGGCCUAAUUG”, the “apparent Kd” value is 279 nM under setting [1] and 46.1 nM under setting [2]. As to “GGAUGACAAAGUCAUCCUUAACGAACAUGAGGAUCACCCAUGUAGGAUAUGCAACUCAAAGAGUUGCAGAAGGACAUGUGCCUU”, the “apparent Kd” value came out at 35.9 nM under setting [4] and 238 nM under setting [3].

On to “CCUUUGUCAGGAUAUCAGAACACGCCCGUAGGGAGUGCAAAUGAGAAGGGACAUGAGGAUCACCCAUGUACAGA”, for which the “apparent Kd” value worked out at 33.2 nM under setting [4] and 114 nM under setting [3]. Regarding “UGGUCGGAGACAGGAUAUGUGACUGCAUAGUGCACAGAAGGGUCUACAUGAGGAUCACCCAUGUCACCGAACACCAAACAACAA”, the “apparent Kd” value is, setting by setting: under setting [1], 412 nM; under setting [2], 41.2 nM. Turning to “AUAAUUUAAGUGAGGAUAUACCUAUGGAAACAUAGGUAGAAGGCACAUGAGGAUCACCCAUGUUUUUACACAAA”, the “apparent Kd” value stood at 17.8 nM under setting [4] and 37.9 nM under setting [3]. The like results for “AAUAACAGAGGAUAUACUGUUUUAUGUGUUUGUUAUUUUAAACAUGAGGAUCACCCAUGUAGAAGGCUGAAUGA” were, in that order, 21.5 nM and 24.5 nM. For the sequence “GUAGCAUACCGAGGAUAUUCAGGGCGUGGGUAAACAUGAGGAUCACCCAUGUGGCGAAAGCCUAGGGAGAAGGCGGAAUGCUAC”, the “apparent Kd” value came to 151 nM under setting [1] and 130 nM under setting [2]. For “GUCAGCUCGUGAGGAUAUACAAAACUGCUUCGGCAGUGUAUUAAGAUCACAUGAGGAUCACCCAUGUAGAAGGCACGAGCUGAU”, the “apparent Kd” value under setting [4] worked out at 8.71 nM and the “apparent Kd” value under setting [3] is 82.3 nM. The like results for “UUAAUUAAUUAAUUGCAGUUUACAUGAGGAUCACCCAUGUAUAAGGAUAUGCAGUGGAAUACACUGCAGAAGGUAUACAUCUGC” were, in that order, 19.5 nM and 35.2 nM. On to “AAUAUGCAAGGAUAUACAACGUAGCUACGACGGAACGGGCUACAUGAGGAUCACCCAUGUAGAAGGUGCUACGC”, for which the “apparent Kd” value under setting [4] was determined as 15.2 nM and the “apparent Kd” value under setting [3] was determined as 16.7 nM. On to “GCGUAUUUAAGAUUUAUAAAACAGUCAGAAGGUGAUAAGACGACAUGAGGAUCACCCAUGUAAUUCAAGGAUAUGAAAAUGCGC”, for which the “apparent Kd” value was found to be 48.6 nM under setting [1] and 22.1 nM under setting [2]. For “CGUCGUCUACGACGCACAUGAGGAUCACCCAUGUGGCAGACACAGGAUAUCCGUUGGAAUGUCCAGGAGAAGGGUGAUCGCAUA”, the “apparent Kd” value under setting [1] was 38.6 nM and the “apparent Kd” value under setting [2] was found to be 77.5 nM. As for “GGGUUUGGAGGAUAUACAUGAGGAUCACCCAUGUAGGGCCCGGGUAUUCCCGGGCCCUGUAGAAGGCCGGGCCC”, the “apparent Kd” value is, setting by setting: under setting [4], 14.1 nM; under setting [3], 16.5 nM.

Regarding “ACUAUACGAGGAUAUACUGACGGGCCUCAGGCGUCCAUCAGACAUGAGGAUCACCCAUGUAGAAGGCGUAUACU”, the “apparent Kd” value reads like this: under setting [4], 85.5 nM; under setting [3], 196 nM.

Turning to “AUUAAGCAGCAGGAUAUAAGUAUCUAAAGGUGGUUAGAAGGGCUGACAUGAGGAUCACCCAUGUGCUCUUCGUG”, the “apparent Kd” value is, setting by setting: under setting [4], 15.7 nM; under setting [3], 21.1 nM.

“ACAUGAGGAUCACCCAUGUUUUUUGGGUACUCUUGAUACAGCAAGGAUAUGCAUUAUUUAUGUACGCAGAAGGUGCAUUACGUC”: the “apparent Kd” value runs as follows: under setting [4], 920 nM; under setting [3], 853 nM. On to “GUGUACGGAGGAUAUAUAUGGGCAGCAUACGCUGCAGCUUCACAUGAGGAUCACCCAUGUAGAAGGCUGUGCAC”, for which the “apparent Kd” value reads like this: under setting [4], 22.4 nM; under setting [3], 129 nM. Consider “UGUCGGAGCAGAGGAUAUUACAUGAGGAUCACCCAUGUAUGAACCAAUAGCUGGAAACACCAAUGUAAGAAGGCUGCUCCGACA”, for which the “apparent Kd” value by setting is: under setting [4], 19.8 nM; under setting [3], 146 nM. Turning to “CCCACGAAAGUCGAACGAUGAUGGAGAAGGACUAUAACAUGACAUGAGGAUCACCCAUGUGCCAAGUAGGAUAUCCAUCAUGGG”, the “apparent Kd” value is, setting by setting: under setting [4], 5.97 nM; under setting [3], 5.34 nM. For “AAAUAGUUAGGAUAUACAUGAGGAUCACCCAUGUGGACUGAUGGCGAUUGAUUCAGUGGUAGAAGGGACUCAAA”, in that order: 37.4 nM and 56.4 nM.

Take “UGUGCACUAGGAUAUGCGUAAGCUGAUACGUCAGCAGGUCUACAUGAGGAUCACCCAUGUAGAAGGAGUGUACU”: the “apparent Kd” value under setting [4] came to 17.1 nM and the “apparent Kd” value under setting [3] came to 16.9 nM. For the sequence “AAAACGUCAGGAUAUACAGAAGAGAUCACAAAAAAAAAAAAACAUGAGGAUCACCCAUGUAGAAGGGACAAAAA”, the “apparent Kd” value runs as follows: under setting [4], 138 nM; under setting [3], 188 nM. For “UGUCAUAAACAGAAGGGUAGUUGGGUUAUACAUGAGGAUCACCCAUGUAUUACAGGAUAUGUGUAAAGUUAUUAUUAAAGUAAA”, the “apparent Kd” value by setting is: under setting [4], 12.6 nM; under setting [3], 13.8 nM.

For “GAGUGACAUGAGGAUCACCCAUGUAAGGAUAUACGGUUGGUAGAGAGAGGGCUAAAGGGUAGAAGGUACGAAGG”, the “apparent Kd” value reads like this: under setting [4], 76.7 nM; under setting [3], 48.7 nM. On to “GAGCGCUGUCGAGAGGAUAUGCGGUGAUGGACAUGAGGAUCACCCAUGUUAGCGAUAGCAUUACGGUAGAAGGCUCUACAGCUGC”, for which the “apparent Kd” value is 33.4 nM under setting [1] and 15.4 nM under setting [2].

For the sequence “GCUCGUGGACAGAAGGCGACAUGAGGAUCACCCAUGUUGGCUCGGGUAUGACCAAUCCGCAUGAUCGAGGAUAUGUCUGCGGGC”, the “apparent Kd” value stood at 419 nM under setting [4] and 19.2 nM under setting [3].

Turning to “GUCUUGUCAGGAUAUCUUACAUAACAAUCGUAGUUACAAUUGGAGAAGGGACAUGAGGAUCACCCAUGUUAGCC”, the “apparent Kd” value worked out at 18.7 nM under setting [4] and 21 nM under setting [3]. The like results for “CAUGCGGGCGGGUUUUUGAUACAUGAGGAUCACCCAUGUCUUGAGGAUAUCUUUGCAACACGCCAAGAGAAGGCAAGGCGUUUC” were, in that order, 33.6 nM and 107 nM. On to “AAAACAUGAGGAUCACCCAUGUAAAGAUCGGUCGAUCAAGGUGAGGAUAUACAAAACUUGAUGGAGUAGAAGGCACUGGGUUGA”, for which the “apparent Kd” value turned out to be 384 nM under setting [1] and 201 nM under setting [2]. On to “UGCCUUGAGUAGAAGGGCUGUGCUGUGGCACUGAGUCCUCUCGACAUGAGGAUCACCCAUGUAGAGCAGGAUAUACUCGGAUAA”, for which the “apparent Kd” value is, setting by setting: under setting [4], 5.78 nM; under setting [3], 7.3 nM. For “AAAUUCUGAGGAUAUCGAUGUUUGUACAUGAGGAUCACCCAUGUCCUUUUUAUUUUUUCUCGAGAAGGCAGUGUAU”, in that order: 38.1 nM and 35.3 nM. For “UAAAUUAACAAGAAGGCUAACAUGAGGAUCACCCAUGUUGUACAUGGAUAUAGAGGAUAUUGCUAUUAAUUAUUUAUCAUAAUU”, the “apparent Kd” value runs as follows: under setting [4], 21.2 nM; under setting [3], 18.9 nM.

Turning to “GCACGGUAAGUGAGGAUAUACCUCUGGAUACAGAGGUAGAAGGCACAUGAGGAUCACCCAUGUUCCUGCCGUGC”, the “apparent Kd” value reads like this: under setting [4], 17.2 nM; under setting [3], 92.9 nM. For “AAAAUACAUGAGGAUCACCCAUGUUAGGAUAUCCAAGGCCUGACCCUCAAGGUCAGGCGGAGAAGGGAUGUGGU”, in that order: 50.4 nM and 51.3 nM.

With “CUACUCAUGUAAGGAUAUGCAGCCGAAACGGCUGCAGAAGGUACUAUAAUACAUGAGGAUCACCCAUGUAAAAUAAAUAAAGUU”, the “apparent Kd” value by setting is: under setting [1], 33.8 nM; under setting [2], 14.7 nM.

(Values after the EternaBench riboswitch data.)
